From ChEMBL document CHEMBL4229460, “Design and biological evaluation of novel hybrids of 1, 5-diarylpyrazole and Chrysin for selective COX-2 inhibition” (Bioorg Med Chem, 2018)

Columns and labels:
[1] = target: Prostaglandin G/H synthase 1 (Homo sapiens, UniProt P23219); assay: Inhibition of COX1 (unknown origin) using arachidonic acid as substrate pretreated for 10 mins followed by substrate addition and measured after 2 mins by ELISA; format: ADME
[2] = target: T1, Prostaglandin G/H synthase 2 (Homo sapiens, UniProt P35354); assay: Inhibition of COX2 (unknown origin) using arachidonic acid as substrate pretreated for 10 mins followed by substrate addition and measured after 2 mins by ELISA
T1 sequence (P35354 whole entry): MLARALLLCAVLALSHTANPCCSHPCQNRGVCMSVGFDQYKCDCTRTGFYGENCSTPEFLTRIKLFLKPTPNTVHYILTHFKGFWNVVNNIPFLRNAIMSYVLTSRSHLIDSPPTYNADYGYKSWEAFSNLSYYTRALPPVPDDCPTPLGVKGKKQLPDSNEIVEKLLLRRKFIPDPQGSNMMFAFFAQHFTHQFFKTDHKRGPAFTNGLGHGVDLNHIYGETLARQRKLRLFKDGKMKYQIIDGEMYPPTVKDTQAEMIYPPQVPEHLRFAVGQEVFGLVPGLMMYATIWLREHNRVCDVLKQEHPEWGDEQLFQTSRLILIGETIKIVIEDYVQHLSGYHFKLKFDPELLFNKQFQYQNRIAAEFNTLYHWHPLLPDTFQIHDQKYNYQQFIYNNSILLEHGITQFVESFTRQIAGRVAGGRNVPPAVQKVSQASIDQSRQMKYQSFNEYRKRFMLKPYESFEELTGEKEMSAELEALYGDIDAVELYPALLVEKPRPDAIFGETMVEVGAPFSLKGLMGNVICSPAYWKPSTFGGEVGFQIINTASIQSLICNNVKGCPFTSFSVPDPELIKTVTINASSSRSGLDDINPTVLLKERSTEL

Homo sapiens = species on record: Homo sapiens; assay: Selectivity index, ratio of IC50 for COX1 (unknown origin) to ratio of IC50 for COX2 (unknown origin)
In short: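 Enzyme ELISA kit: COX-1 or COX-2 preincubated with compound at 0, 1, 10 or 100 μM for 10 min at 37 °C in 0.1 M Tris-HCl pH 8.0, 5 mM EDTA, 2 mM phenol, 1 μM heme. Started with 100 μM arachidonic acid for 2 min at 37 °C, stopped with 1 M HCl. PGH₂ reduced by stannous chloride; PGF2α read by enzyme immunoassay at 450 nm. Index taken as the ratio of the COX IC50 values.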

MCF7 = assay: Antiproliferative activity against human MCF7 cells after 48 hrs by MTT assay; format: functional, cell-based; conditions: MCF7, 48 h
B16-F10 = assay: Antiproliferative activity against mouse B16F10 cells after 48 hrs by MTT assay; format: functional, cell-based; conditions: B16-F10, 48 h
In short: (§1)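 Cells kept in DMEM with 10% FBS, penicillin/streptomycin, 37 °C, 5% CO₂. Seeded at 5 × 10⁴ cells/well and allowed to adhere 12 h. Exposed to 0, 0.1, 1, 10 and 100 μM (final) for 48 h. Viability read by MTT reduction at OD 570 nm with 630 nm reference. IC50 reported as mean ± SD of three independent experiments.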

A549 = assay: Antiproliferative activity against human A549 cells after 48 hrs by MTT assay; format: functional, cell-based; conditions: A549, 48 h; in short: as §1
HeLa = assay: Antiproliferative activity against human HeLa cells after 48 hrs by MTT assay; format: functional, cell-based
HEK-293T = assay: Cytotoxicity against human 293T cells after 48 hrs by MTT assay; format: cell-based

Chain of Prostaglandin G/H synthase 1 (P23219 whole entry): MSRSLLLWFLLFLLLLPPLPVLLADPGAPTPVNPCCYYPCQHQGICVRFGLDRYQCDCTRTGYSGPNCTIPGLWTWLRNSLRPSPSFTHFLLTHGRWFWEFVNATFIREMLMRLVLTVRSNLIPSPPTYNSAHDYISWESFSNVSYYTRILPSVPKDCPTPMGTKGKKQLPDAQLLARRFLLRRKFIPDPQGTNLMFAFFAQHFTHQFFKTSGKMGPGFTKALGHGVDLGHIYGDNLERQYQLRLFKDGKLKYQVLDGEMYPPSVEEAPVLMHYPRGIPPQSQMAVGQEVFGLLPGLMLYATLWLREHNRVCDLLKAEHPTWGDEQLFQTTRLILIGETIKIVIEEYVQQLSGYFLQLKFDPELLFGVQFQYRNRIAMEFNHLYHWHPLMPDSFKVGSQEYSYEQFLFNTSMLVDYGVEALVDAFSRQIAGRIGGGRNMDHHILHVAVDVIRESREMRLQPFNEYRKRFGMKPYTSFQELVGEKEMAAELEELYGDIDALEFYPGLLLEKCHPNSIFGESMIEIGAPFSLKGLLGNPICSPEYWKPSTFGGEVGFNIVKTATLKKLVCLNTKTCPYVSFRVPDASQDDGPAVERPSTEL

| SMILES | IC50 [1] | IC50 [2] | Ratio IC50 (Homo sapiens) | IC50 (MCF7) | IC50 (B16-F10) | IC50 (A549) | IC50 (HeLa) | IC50 (HEK-293T) |
| --- | --- | --- | --- | --- | --- | --- | --- | --- |
| Cc1ccc(-n2nc(COC(=O)COc3cc(O)c4c(=O)cc(-c5ccccc5)oc4c3)cc2-c2cccc(C)c2)cc1 | 32.2 µM | 1.19 µM | 27 | 3.25 µM | 4.33 µM | 11.6 µM | 1.31 µM | 398 µM |
| COc1ccc(-c2cc(COC(=O)COc3cc(O)c4c(=O)cc(-c5ccccc5)oc4c3)nn2-c2ccc(Cl)cc2)cc1 | 46.4 µM | 0.35 µM | 132 | > 100 µM | 12.4 µM | 12.7 µM | 5.65 µM | 290 µM |
| Cc1cccc(-c2cc(COC(=O)COc3cc(O)c4c(=O)cc(-c5ccccc5)oc4c3)nn2-c2ccc(Cl)cc2)c1 | 27.6 µM | 1.77 µM | 15.6 | 23.4 µM | 4.95 µM | 32.1 µM | 4.06 µM | 162 µM |
| O=c1cc(-c2ccccc2)oc2cc(O)cc(O)c12 [CHRYSIN] |  |  |  | 25.7 µM | 17.4 µM | 47.8 µM | 25.1 µM | 319 µM |
| O=C(COc1cc(O)c2c(=O)cc(-c3ccccc3)oc2c1)OCc1cc(-c2cccc(Cl)c2)n(-c2ccccc2)n1 | 44.8 µM | 4.43 µM | 10.1 | 32.9 µM | 7.86 µM | 4.71 µM | 1.75 µM | 188 µM |
| O=C(COc1cc(O)c2c(=O)cc(-c3ccccc3)oc2c1)OCc1cc(-c2ccc(Cl)c(Cl)c2)n(-c2ccc(Cl)cc2)n1 | 33.1 µM | 8.58 µM | 3.86 | 12.1 µM | 6.08 µM | 3.62 µM | 4.72 µM | 268 µM |
| Cc1ccc(-c2cc(COC(=O)COc3cc(O)c4c(=O)cc(-c5ccccc5)oc4c3)nn2-c2ccc(Cl)cc2)cc1 | 40.9 µM | 1.44 µM | 28.4 | 7.86 µM | 17.6 µM | 4.69 µM | 12.4 µM | 222 µM |
| Cc1ccc(-n2nc(COC(=O)COc3cc(O)c4c(=O)cc(-c5ccccc5)oc4c3)cc2-c2ccc(F)cc2)cc1 | 30.2 µM | 2.84 µM | 10.6 | 17.8 µM | 65.8 µM | 4.62 µM | > 100 µM | 265 µM |
| Cc1ccc(-n2nc(COC(=O)COc3cc(O)c4c(=O)cc(-c5ccccc5)oc4c3)cc2-c2ccc(C(F)(F)F)cc2)cc1 | 29.7 µM | 5.02 µM | 5.92 | 6.21 µM | 7.44 µM | 5.07 µM | 4.32 µM | 212 µM |
| COc1ccc(-c2cc(COC(=O)COc3cc(O)c4c(=O)cc(-c5ccccc5)oc4c3)nn2-c2ccccc2)cc1 | 41.3 µM | 0.54 µM | 75.9 | 7.1 µM | 1.76 µM | 10.6 µM | 2.72 µM | 257 µM |
| COc1cccc(-c2cc(COC(=O)COc3cc(O)c4c(=O)cc(-c5ccccc5)oc4c3)nn2-c2ccccc2)c1 | 25.5 µM | 1.21 µM | 21 | 5.12 µM | 6.92 µM | 13.6 µM | 13.6 µM | 317 µM |
| O=C(COc1cc(O)c2c(=O)cc(-c3ccccc3)oc2c1)OCc1cc(-c2cccc([N+](=O)[O-])c2)n(-c2ccccc2)n1 | 33.8 µM | 5.94 µM | 5.68 | 12.6 µM | 21.7 µM | > 100 µM | 30.9 µM | 348 µM |
| O=C(COc1cc(O)c2c(=O)cc(-c3ccccc3)oc2c1)OCc1cc(-c2ccccc2)n(-c2ccccc2)n1 | 32.9 µM | 2.2 µM | 13.1 | 3.47 µM | 1.57 µM | 3.23 µM | 2.41 µM | 173 µM |
| O=C(COc1cc(O)c2c(=O)cc(-c3ccccc3)oc2c1)OCc1cc(-c2ccc(C(F)(F)F)cc2)n(-c2ccccc2)n1 | 32.9 µM | 4.33 µM | 7.61 | 11 µM | 9.85 µM | 8.02 µM | 6.61 µM | 162 µM |
| O=C(COc1cc(O)c2c(=O)cc(-c3ccccc3)oc2c1)OCc1cc(-c2cccc(C(F)(F)F)c2)n(-c2ccccc2)n1 | 41.1 µM | 4.79 µM | 8.58 | 8.01 µM | 6.53 µM | 6.68 µM | 4.33 µM | 271 µM |
| Cc1ccc(-c2cc(COC(=O)COc3cc(O)c4c(=O)cc(-c5ccccc5)oc4c3)nn2-c2ccc(C)cc2)cc1 | 41.2 µM | 0.42 µM | 96 | 3.23 µM | 3.51 µM | 2.87 µM | 2.87 µM | 197 µM |
| Cc1ccc(-n2nc(COC(=O)COc3cc(O)c4c(=O)cc(-c5ccccc5)oc4c3)cc2-c2ccc(Br)cc2)cc1 | 39.5 µM | 1.08 µM | 36.5 | 2.96 µM | 32.1 µM | 22.7 µM | 24.7 µM | 278 µM |
| O=C(COc1cc(O)c2c(=O)cc(-c3ccccc3)oc2c1)OCc1cc(-c2ccc([N+](=O)[O-])cc2)n(-c2ccccc2)n1 | 42 µM | 1.66 µM | 25.3 | 22.2 µM | 15.6 µM | 17 µM | 2.04 µM | 192 µM |
| O=C(COc1cc(O)c2c(=O)cc(-c3ccccc3)oc2c1)OCc1cc(-c2cccc(F)c2)n(-c2ccccc2)n1 | 43.2 µM | 3.53 µM | 12.2 | 9.02 µM | 10.8 µM | 40.2 µM | 2.81 µM | 197 µM |
| Cc1ccc(-c2cc(C(F)(F)F)nn2-c2ccc(S(N)(=O)=O)cc2)cc1 [CELECOXIB] |  |  |  | 26.8 µM | 19.2 µM | 16.1 µM | 15.7 µM | 225 µM |
| Cc1ccc(-n2nc(COC(=O)COc3cc(O)c4c(=O)cc(-c5ccccc5)oc4c3)cc2-c2ccc(Cl)c(Cl)c2)cc1 | 27.9 µM | 5.02 µM | 5.56 | 22.2 µM | 7.61 µM | > 100 µM | 6.06 µM | 273 µM |
| O=C(COc1cc(O)c2c(=O)cc(-c3ccccc3)oc2c1)OCc1cc(-c2ccc(Cl)cc2)n(-c2ccccc2)n1 | > 50 µM | 1.41 µM | > 35 | 47 µM | 15.6 µM | > 100 µM | 1.65 µM | 227 µM |
| O=C(COc1cc(O)c2c(=O)cc(-c3ccccc3)oc2c1)OCc1cc(-c2cccc(Cl)c2)n(-c2ccc(Cl)cc2)n1 | 36.8 µM | 0.422 µM | 87.3 | 3.94 µM | 5.73 µM | 4.34 µM | > 100 µM | 272 µM |
| Cc1ccc(-n2nc(COC(=O)COc3cc(O)c4c(=O)cc(-c5ccccc5)oc4c3)cc2-c2ccc([N+](=O)[O-])cc2)cc1 | 44.8 µM | 1.39 µM | 32.1 | 15.8 µM | 2.71 µM | 5.88 µM | 18.4 µM | 216 µM |
| Cc1ccc(-c2cc(COC(=O)COc3cc(O)c4c(=O)cc(-c5ccccc5)oc4c3)nn2-c2ccccc2)cc1 | 45 µM | 0.93 µM | 48.4 | 5.43 µM | 2.59 µM | 4.49 µM | 4.78 µM | 315 µM |
| Cc1ccc(-n2nc(COC(=O)COc3cc(O)c4c(=O)cc(-c5ccccc5)oc4c3)cc2-c2ccc(Cl)cc2)cc1 | > 50 µM | 2.12 µM | > 23 | > 100 µM | 20.8 µM | 3.68 µM | 2.67 µM | 299 µM |
